# Results gathered from unrelated publications.
# Protocols differ between the studies behind these lines.
# Organism: Enterobacter cloacae
# Effect on: microbial growth
SMILES,test,test system,MIC
CN(C)CCOc1c2c(c(O)c3cc(CN4CCC4)ccc13)C(=O)C1=C(O)[C@]3(O)C(=O)C(C(N)=O)=C(O)[C@@H](N(C)C)[C@@H]3C[C@@H]1C2,broth dilution,ATCC13047,> 32 µg/mL
Cc1c(CN(C)C(=O)/C=C/c2cnc3c(c2)CC(CCN)C(=O)N3)oc2ccccc12.Cl (centres unmarked),broth dilution,BAA2341,16 µg/mL
CO[C@@H](C(N)=O)[C@H](NC(=O)c1ccc(NC(=O)c2ccc(C#N)cc2)cc1)C(=O)Nc1ccc(C(=O)Nc2ccc(C(=O)Nc3ccc(C(=O)O)cc3)c(O)c2OC(C)C)cc1,,DSM30054,> 64 µg/mL
O=C(Nc1ccc2c(c1)OC(F)(F)O2)Nc1ccc(Cl)c(C(F)(F)F)c1,,DSM30054,> 100 µM
CN(C)[C@@H]1C(O)=C(C(N)=O)C(=O)[C@@]2(O)C(O)=C3C(=O)c4c(O)cnc(Cl)c4C[C@H]3C[C@@H]12.Cl,broth dilution,ATCC13047,8 µg/mL
C[C@@H](O)[C@H]1C(=O)N2C(C(=O)O)=C(S[C@@H]3CN[C@H](C(=O)N(C)C)C3)[C@H](C)[C@H]12,,,1.3 µM
CNC(=O)c1cc(Oc2ccc(NC(=O)Nc3ccc(Cl)c(C(F)(F)F)c3)cc2)ccn1,,DSM30054,> 100 µM
Cc1nc(Cl)c2c(c1O)C(=O)C1=C(O)[C@]3(O)C(=O)C(C(N)=O)=C(O)[C@@H](N(C)C)[C@@H]3C[C@@H]1C2.Cl,broth dilution,ATCC13047,32 µg/mL
C/C(=C\c1ccc(C#N)cc1)C(=O)Nc1ccc(C(=O)N[C@@H](CC(N)=O)C(=O)Nc2ccc(C(=O)Nc3ccc(C(=O)Nc4ccc(C(=O)O)cc4)c(O)c3OC(C)C)cc2)cc1,,DSM30054,> 64 µg/mL
CC(C)CNc1nc(Cl)c2c(c1O)C(=O)C1=C(O)[C@]3(O)C(=O)C(C(N)=O)=C(O)[C@@H](N(C)C)[C@@H]3C[C@@H]1C2.Cl.Cl.Cl,broth dilution,ATCC13047,> 32 µg/mL
CN(C)[C@@H]1C(O)=C(C(N)=O)C(=O)[C@@]2(O)C(O)=C3C(=O)c4c(cc5ccc(CN6CC(F)(F)C6)cc5c4O)C[C@H]3C[C@@H]12,broth dilution,ATCC13047,32 µg/mL
